Source: ChEMBL document CHEMBL4145473, “Substituted tetrahydroisoquinolines: synthesis, characterization, antitumor activity and other biological properties” (Eur J Med Chem, 2018)
Blank lines part the entries; values can stand above or below the compound they belong to. The source made the active and inactive calls. No cut-off for these calls is given here.

Experiments:
L1210 [1] = test: Cytotoxicity against mouse L1210 cells after 48 hrs by coulter counter method; assay type: functional, cell-based; conditions: L1210, 48 h
How it was run: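 L1210 cells in RPMI 1640 with 2 mM L-glutamine, penicillin, streptomycin and 20% heat-inactivated horse serum at 37 °C, 5% CO2. Drugs added in DMSO (0.5% final) to exponentially growing cells seeded at 0.8 × 10^5 cells/mL. Cells counted in triplicate after 48 h by Coulter counter. IC50 taken from probit regression of percent growth inhibition against log dose.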

[2] = molecular target: GTPase KRas (Homo sapiens) (UniProt P01116); test: Inhibition of KRas in human Colon 320 cells at 2 uM relative to control; assay type: cell-based
[3] = molecular target: GTPase KRas (Homo sapiens) (UniProt P01116); test: Inhibition of KRas in human RKO cells at 0.2 uM relative to control; assay type: cell-based
[4] = molecular target: GTPase KRas (Homo sapiens) (UniProt P01116); test: Inhibition of KRas in human SNU-C1 cells at 20 uM relative to control; assay type: cell-based
[5] = molecular target: GTPase KRas (Homo sapiens) (UniProt P01116); test: Inhibition of KRas in human RKO cells at 2 uM relative to control; assay type: cell-based
[6] = molecular target: GTPase KRas (Homo sapiens) (UniProt P01116); test: Inhibition of KRas in human Colon 320 cells at 20 uM relative to control; assay type: cell-based
[7] = molecular target: GTPase KRas (Homo sapiens) (UniProt P01116); test: Inhibition of KRas in human HCT cells at 2 uM relative to control; assay type: cell-based
[8] = molecular target: GTPase KRas (Homo sapiens) (UniProt P01116); test: Inhibition of KRas in human HCT cells at 20 uM relative to control; assay type: cell-based
[9] = molecular target: GTPase KRas (Homo sapiens) (UniProt P01116); test: Inhibition of KRas in human Colon 320 cells at 0.2 uM relative to control; assay type: cell-based
[10] = molecular target: GTPase KRas (Homo sapiens) (UniProt P01116); test: Inhibition of KRas in human SNU-C1 cells at 0.2 uM relative to control; assay type: cell-based
[11] = molecular target: GTPase KRas (Homo sapiens) (UniProt P01116); test: Inhibition of KRas in human RKO cells at 20 uM relative to control; assay type: cell-based
[12] = molecular target: GTPase KRas (Homo sapiens) (UniProt P01116); test: Inhibition of KRas in human SNU-C1 cells at 2 uM relative to control; assay type: cell-based
L1210 [13] = test: Cell cycle arrest in mouse L1210 cells assessed accumulation of cells at G1 phase at 100 uM after 21 hrs by propidium iodide staining-based flow cytometric analysis; assay type: functional
How it was run: (§1)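 L1210 leukemia cells in RPMI 1640 with 2 mM L-glutamine, penicillin, streptomycin and 20% heat-inactivated horse serum, exposed to several drug concentrations for 21 h at 37 °C, 5% CO2. Cells fixed in 70% ethanol, washed, then stained 30 min at room temperature in PBS containing RNAse and propidium iodide. Flow cytometry; result given as percentage of cells in each cell-cycle phase.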

[14] = molecular target: GTPase KRas (Homo sapiens) (UniProt P01116); test: Inhibition of KRas in human HCT cells at 0.2 uM relative to control; assay type: cell-based
L1210 [15] = test: Cell cycle arrest in mouse L1210 cells assessed accumulation of cells at G1 phase at 25 uM after 21 hrs by propidium iodide staining-based flow cytometric analysis; assay type: functional; how it was run: as §1
L1210 [16] = test: Cell cycle arrest in mouse L1210 cells assessed accumulation of cells at G2/M phase at 50 uM after 21 hrs by propidium iodide staining-based flow cytometric analysis; assay type: functional; how it was run: as §1
L1210 [17] = test: Cell cycle arrest in mouse L1210 cells assessed accumulation of cells at 8N phase at 5 uM after 21 hrs by propidium iodide staining-based flow cytometric analysis relative to control; assay type: functional; how it was run: as §1
L1210 [18] = test: Cell cycle arrest in mouse L1210 cells assessed accumulation of cells at 8N phase at 10 uM after 21 hrs by propidium iodide staining-based flow cytometric analysis relative to control; assay type: functional; how it was run: as §1
L1210 [19] = test: Cell cycle arrest in mouse L1210 cells assessed accumulation of cells at G2/M phase at 100 uM after 21 hrs by propidium iodide staining-based flow cytometric analysis; assay type: functional; how it was run: as §1

GTPase KRas (Homo sapiens), sequence (P01116 whole entry, looked up): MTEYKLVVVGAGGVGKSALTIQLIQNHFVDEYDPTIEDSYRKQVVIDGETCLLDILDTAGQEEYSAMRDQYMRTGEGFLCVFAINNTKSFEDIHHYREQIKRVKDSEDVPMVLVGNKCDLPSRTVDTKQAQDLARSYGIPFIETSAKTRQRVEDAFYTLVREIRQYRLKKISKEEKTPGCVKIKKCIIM

Compound: CCOC(=O)N1CCc2cc3c(cc2C1c1ccncc1)OCCO3 (stereo not drawn)
IC50 (L1210 [1]): > 10 µM

Compound: COc1cc2c(cc1OC)C(c1cc(OC)c(OC)c(OC)c1)N(CCO)CC2 (stereo not drawn)
IC50 (L1210 [1]): 23.4 µM

inhibition [2]: 8.2%
inhibition [3]: 0%
inhibition [4]: 59.8%
inhibition [5]: 16.3%
inhibition [6]: 74.7%
inhibition [7]: 17%
inhibition [8]: 49.1%
inhibition [9]: 0%
inhibition [10]: 10%
inhibition [11]: 79.2%
inhibition [12]: 6%
inhibition [14]: 12.1%
Compound: COc1cc(C2c3cc4c(cc3CCN2CC#N)OCCO4)cc(OC)c1OC (stereo not drawn)
IC50 (L1210 [1]): 4.2 µM
Activity (L1210 [13]): Active

Compound: CCOC(=O)N1CCc2cc3c(cc2C1c1cc(OC)c(OC)c(OC)c1)OCCO3 (stereo not drawn)
IC50 (L1210 [1]): > 10 µM

Compound: COc1cc(C2NCCc3cc4c(cc32)OCCO4)cc(OC)c1OC (stereo not drawn)
IC50 (L1210 [1]): 21.1 µM
Activity (L1210 [13]): Active

inhibition [2]: 4%
inhibition [3]: 17.9%
inhibition [4]: 42.7%
inhibition [5]: 32.9%
inhibition [6]: 92.5%
inhibition [7]: 19.3%
inhibition [8]: 55.9%
inhibition [9]: 0%
inhibition [10]: 17.7%
inhibition [11]: 70.5%
inhibition [12]: 35%
inhibition [14]: 0%
Compound: COc1cc(C2c3cc4c(cc3CCN2c2ccc([N+](=O)[O-])cc2)OCCO4)cc(OC)c1OC (stereo not drawn)
IC50 (L1210 [1]): 4.6 µM
Activity (L1210 [15]): Active

Compound: COc1cc2c(cc1OC)C(c1cc(OC)c(OC)c(OC)c1)N(CC(O)CO)CC2 (stereo not drawn)
IC50 (L1210 [1]): 15.3 µM

Compound: COc1cc2c(c3c1c(=O)c1ccccc1n3C)C=CC(C)(C)O2 [ACRONINE]
IC50 (L1210 [1]): 21 µM
Activity (L1210 [16]): Active

Compound: COc1cc(C2c3cc4c(cc3CCN2CCN(C)C)OCCO4)cc(OC)c1OC (stereo not drawn)
IC50 (L1210 [1]): 3.7 µM
Activity (L1210 [15]): Active

Compound: COc1cc(C2c3cc4c(cc3CCN2CCCCCC(=O)O)OCCO4)cc(OC)c1OC (stereo not drawn)
IC50 (L1210 [1]): 9.4 µM

inhibition [2]: 0%
inhibition [3]: 0%
inhibition [4]: 19.7%
inhibition [5]: 6.3%
inhibition [6]: 78.2%
inhibition [7]: 12.1%
inhibition [8]: 46.5%
inhibition [9]: 12.2%
inhibition [10]: 12.3%
inhibition [11]: 76.7%
inhibition [12]: 11.5%
inhibition [14]: 18%
Compound: COc1cc(C2c3cc4c(cc3CCN2CCO)OCCO4)cc(OC)c1OC (stereo not drawn)
IC50 (L1210 [1]): 2.6 µM
Activity (L1210 [17]): 70%

Compound: CCN(CC)CCN1CCc2cc3c(cc2C1c1cc(OC)c(OC)c(OC)c1)OCCO3 (stereo not drawn)
IC50 (L1210 [1]): 4.1 µM

Compound: CCOC(=O)CCCCCN1CCc2cc3c(cc2C1c1cc(OC)c(OC)c(OC)c1)OCCO3 (stereo not drawn)
IC50 (L1210 [1]): > 10 µM

inhibition [2]: 22.5%
inhibition [3]: 95.8%
inhibition [4]: 43.5%
inhibition [5]: 7.7%
inhibition [6]: 89.9%
inhibition [7]: 16%
inhibition [8]: 45.2%
inhibition [9]: 0%
inhibition [10]: 6.6%
inhibition [11]: 66.5%
inhibition [12]: 32.5%
inhibition [14]: 35.9%
Compound: COc1cc(C2c3cc4c(cc3CCN2c2ccc(C#N)cc2)OCCO4)cc(OC)c1OC (stereo not drawn)
IC50 (L1210 [1]): 3.6 µM
Activity (L1210 [18]): 70%

Compound: CCOC(CCN1CCc2cc3c(cc2C1c1cc(OC)c(OC)c(OC)c1)OCCO3)OCC (stereo not drawn)
IC50 (L1210 [1]): > 10 µM

Compound: O=C(O)CCCCCN1CCc2cc3c(cc2C1c1ccncc1)OCCO3 (stereo not drawn)
IC50 (L1210 [1]): > 10 µM

inhibition [2]: 20.1%
inhibition [3]: 0%
inhibition [4]: 57.1%
inhibition [5]: 10.1%
inhibition [6]: 85.3%
inhibition [7]: 16.2%
inhibition [8]: 56.9%
inhibition [9]: 0%
inhibition [10]: 12.2%
inhibition [11]: 92.7%
inhibition [12]: 2.4%
inhibition [14]: 0%
Compound: COc1cc(C2c3cc4c(cc3CCN2CCN)OCCO4)cc(OC)c1OC (stereo not drawn)
IC50 (L1210 [1]): 2 µM
Activity (L1210 [15]): Active

Compound: COc1cc(-c2nccc3cc4c(cc23)OCCO4)cc(OC)c1OC
IC50 (L1210 [1]): 25.1 µM
Activity (L1210 [19]): Active

Compound: COC(=O)CCCCCN1CCc2cc3c(cc2C1c1ccncc1)OCCO3 (stereo not drawn)
IC50 (L1210 [1]): > 10 µM
